Measurements reported in ChEMBL document CHEMBL1255219, “Discovery of a β-d-2'-deoxy-2'-α-fluoro-2'-β-C-methyluridine nucleotide prodrug (PSI-7977) for the treatment of hepatitis C virus” (J Med Chem, 2010).

Tests used:
[1] = AUC (0 to infinity) in cynomolgus monkey plasma at 50 mg/kg, po qd for 4 days; type: ADME, organism-based, Macaca fascicularis; design: time infinity, dose 50 mg/kg, route oral
Outline: (§1)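 Oral gavage (dog gastric, monkey nasogastric), 50 mg/kg in 20% w/v hydroxypropyl-β-cyclodextrin in water, 2.5 mL/kg, once daily for 4 consecutive days. Blood sampled into K2EDTA at 1, 2, 4, 6, 12 and 24 h postdose on day 3. Prodrug in plasma quantified by LC/MS/MS, noncompartmental analysis.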

[2] = Cytotoxicity against human myeloid progenitor cells after 14 to 16 days
[3] = Cytotoxicity against HuH7 cells at 100 uM; type: cell-based; settings: human, huh-7, 100 µM
Outline: (§2)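 Huh7, HepG2 and BxPC3 cells at 2 × 10^3 per well, CEM at 5 × 10^3 per well. Compound serially diluted from 100 μM, 8 days at 37 °C. MTS added for 2 h, absorbance read at 490 nm with medium-only blanks. CC50 taken relative to untreated cells.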

[4] = system: Hepatitis C virus; test: Antiviral activity against HCV infected in human clone A cells; type: functional, Hepacivirus hominis; settings: Hepatitis C virus
Outline: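 Clone A replicon cells seeded at 1500 cells/well. Compounds serially diluted in G418-free culture medium and added, then incubated 4 days at 37 °C in 5% CO2. HCV RNA quantified by real-time RT-PCR as ΔCt relative to the mean no-drug control.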

[5] = Half life in human liver S9 fraction at 100 uM; type: ADME, subcellular
Outline: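 Compound at 100 μM in 50 mM K2HPO4 pH 7.4 with 5 mM MgCl2. Started with 4 mg/mL human liver S9 at 37 °C. Samples at 0–24 h quenched with acetonitrile. Parent remaining measured by LC/MS/MS peak area relative to 0 h, and half-life calculated.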

[6] = Half life in simulated intestinal fluid of pH 7.5 at 50 ug/mL; type: physicochemical
Outline: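 Compound at 50 μg/mL in simulated gastric fluid (pH 1.2) or simulated intestinal fluid (pH 7.5), 37 °C, 20 h. Injected by reverse-phase HPLC every 2 h, peak area at 260 nm.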

[7] = AUC (0 to infinity) in dog plasma at 50 mg/kg, po qd for 4 days; type: ADME, organism-based, Canis lupus familiaris; design: time infinity, dose 50 mg/kg, route oral; outline: as §1
[8] = system: Rattus norvegicus; test: Toxicity in rat assessed as change in macroscopic pathology at 50 to 1800 mg/kg, po after 14 days; type: organism-based; design: dose 50-1800 mg/kg, route oral; settings: in vivo, 336 h
Outline: (§3)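 Rats (CD SD, 4–5 weeks, 76–100 g) given a single oral dose of 50, 300 or 1800 mg/kg, or vehicle (30% PEG400/30% Tween 20/20% corn oil/20% water). Observed daily for 14 days with daily body weights. Necropsy on day 15 with macroscopic examination and liver and paired kidney weights.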

[9] = system: Hepatitis C virus; test: Antiviral activity against HCV infected in human clone A cells assessed as inhibition of cellular rRNA replication at 50 uM; type: functional, Hepacivirus hominis
[10] = Cytotoxicity against human erythroid progenitor cells after 14 to 16 days
[11] = organism: Homo sapiens; test: Half life in human plasma at 100 uM
[12] = system: Rattus norvegicus; test: Toxicity in rat assessed as change in body weight at 50 to 1800 mg/kg, po after 14 days; type: organism-based; design: dose 50-1800 mg/kg, route oral; settings: in vivo, 336 h; outline: as §3
[13] = Half life in simulated gastric fluid at pH 1.2 at 50 ug/mL; type: physicochemical
Outline: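 Compound at 50 μg/mL in simulated gastric fluid (pH 1.2) or simulated intestinal fluid (pH 7.5), 37 °C, 20 h. Injected by reverse-phase HPLC every 2 h, peak area at 260 nm. Percent parent remaining relative to 0 h, giving half-life.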

[14] = system: Rattus norvegicus; test: Toxicity in rat assessed as change in liver weight at 50 to 1800 mg/kg, po after 14 days; type: organism-based; design: dose 50-1800 mg/kg, route oral; settings: in vivo, 336 h; outline: as §3
[15] = Tmax in dog plasma at 50 mg/kg, po qd for 4 days; type: ADME, organism-based, Canis lupus familiaris; design: dose 50 mg/kg, route oral; outline: as §1
[16] = system: Rattus norvegicus; test: AUC (0 to infinity) in rat liver assessed as 2'-F-2'-C-Methyluridine-5''-TP level at 50 mg/kg, po; type: ADME, organism-based; design: time infinity, dose 50 mg/kg, route oral; settings: in vivo
Outline: (§4)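 Rats given a single oral gavage dose of 50 mg/kg in 0.5% carboxymethylcellulose sodium, 5 mL/kg. Livers taken at 0.5, 1, 2, 4, 6 and 12 h after CO2 sacrifice and ice-cold saline perfusion, then snap-frozen. Homogenized in 3 volumes of cold 70% methanol with 20 mM EDTA/EGTA. Triphosphate measured by LC/MS/MS (ESI, MRM negative mode), noncompartmental analysis.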

[17] = system: Cynomolgus monkey; test: Metabolic stability in cynomolgus monkey liver assessed as 2'-F-2'-C-Methyluridine-5''-triphosphate level at 50 mg/kg, po; type: ADME, organism-based, Macaca fascicularis; design: dose 50 mg/kg, route oral; settings: in vivo
Outline: (§5)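 Dogs and cynomolgus monkeys gavaged once daily with 50 mg/kg in 20% w/v hydroxypropyl-β-cyclodextrin for 4 days. At 4 h postdose on day 4, under pentobarbital, the liver was perfused with ice-cold saline via a portal cannula. Five lobe samples were snap-frozen and homogenized in 3 volumes of cold 70% methanol with 20 mM EDTA/EGTA. Prodrug and triphosphate measured by LC/MS/MS.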

[18] = system: Rattus norvegicus; test: Toxicity in rat assessed as change in kidney weight at 50 to 1800 mg/kg, po after 14 days; type: organism-based; design: dose 50-1800 mg/kg, route oral; settings: in vivo, 336 h; outline: as §3
[19] = Cytotoxicity against human BxPC3 cells at 100 uM; type: cell-based; settings: bxpc-3, 100 µM; outline: as §2
[20] = AUC (0 to t) in cynomolgus monkey plasma at 50 mg/kg, po qd for 4 days; type: ADME, organism-based, Macaca fascicularis; design: dose 50 mg/kg, route oral; outline: as §1
[21] = Permeability by PAMPA assay; type: ADME; settings: read-out: permeability
Outline: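 PAMPA with a lecithin-in-dodecane (20 mg/mL) coated filter donor. Donor held 200 μg/mL compound in PBS pH 7.4 with 2% DMSO; acceptor held PBS with 2% DMSO. Left 24 h. Donor and acceptor concentrations measured by LC/MS/MS (MRM), and Pe calculated from concentrations, volumes, filter area and time.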

[22] = system: Rattus norvegicus; test: Tmax in rat liver assessed as 2'-F-2'-C-Methyluridine-5''-TP level at 50 mg/kg, po; type: ADME, organism-based; design: dose 50 mg/kg, route oral; settings: in vivo; outline: as §4
[23] = system: Cynomolgus monkey; test: Metabolic stability in cynomolgus monkey liver assessed as prodrug level at 50 mg/kg, po; type: ADME, organism-based, Macaca fascicularis; design: dose 50 mg/kg, route oral; settings: in vivo; outline: as §5
[24] = system: CCRF-CEM; test: Cytotoxicity against human CEM cells at 100 uM; type: cell-based; outline: as §2
[25] = system: Rattus norvegicus; test: Cmax in rat liver assessed as 2'-F-2'-C-Methyluridine-5''-TP level at 50 mg/kg, po; type: ADME, organism-based; design: dose 50 mg/kg, route oral; settings: in vivo; outline: as §4
[26] = system: Rattus norvegicus; test: AUC (0 to t) in rat liver assessed as 2'-F-2'-C-Methyluridine-5''-TP level at 50 mg/kg, po; type: ADME, organism-based; design: dose 50 mg/kg, route oral; settings: in vivo; outline: as §4
[27] = system: Rattus norvegicus; test: Toxicity in rat assessed as mortality at 50 to 1800 mg/kg, po after 14 days; type: organism-based; design: dose 50-1800 mg/kg, route oral; settings: in vivo, 336 h; outline: as §3
[28] = Cmax in dog plasma at 50 mg/kg, po qd for 4 days; type: ADME, organism-based, Canis lupus familiaris; design: dose 50 mg/kg, route oral; outline: as §1
[29] = system: HepG2; test: Cytotoxicity against human HepG2 cells at 100 uM; type: cell-based; settings: hepg2, 100 µM; outline: as §2
[30] = Cmax in cynomolgus monkey plasma at 50 mg/kg, po qd for 4 days; type: ADME, organism-based, Macaca fascicularis; design: dose 50 mg/kg, route oral; outline: as §1
[31] = system: Canis familiaris; test: Metabolic stability in dog liver assessed as prodrug level at 50 mg/kg, po; type: ADME, organism-based, Canis lupus familiaris; design: dose 50 mg/kg, route oral; settings: in vivo; outline: as §5
[32] = Tmax in cynomolgus monkey plasma at 50 mg/kg, po qd for 4 days; type: ADME, organism-based, Macaca fascicularis; design: dose 50 mg/kg, route oral; outline: as §1
[33] = AUC (0 to t) in dog plasma at 50 mg/kg, po qd for 4 days; type: ADME, organism-based, Canis lupus familiaris; design: dose 50 mg/kg, route oral; outline: as §1
[34] = system: Canis familiaris; test: Metabolic stability in dog liver assessed as 2'-F-2'-C-Methyluridine-5''-triphosphate level at 50 mg/kg, po; type: ADME, organism-based, Canis lupus familiaris; design: dose 50 mg/kg, route oral; settings: in vivo; outline: as §5

| Compound | IC50 [2] | Activity [3] | EC90 [4] | half-life at 100 µM [5] | AUC(0-inf) [7] | Activity [8] | inhibition at 50 µM [9] | IC50 [10] | Activity [12] | half-life at 50 ug/mL [13] | Activity [14] | Tmax [15] | AUC [16] | Activity [18] | Activity [19] | Papp [21] | Tmax [22] | Drug uptake [23] | Activity [24] | Cmax [25] | also measured |
| --- | --- | --- | --- | --- | --- | --- | --- | --- | --- | --- | --- | --- | --- | --- | --- | --- | --- | --- | --- | --- | --- |
| COC(=O)[C@H](C)NP(=O)(OC[C@H]1O[C@@H](n2ccc(=O)[nH]c2=O)[C@](C)(F)[C@@H]1O)Oc1ccccc1 (some centres not stated) | > 50 µM | Non-toxic | 0.91 µM | 0.18 h | 420 ng·h/mL | Non-toxic | 0% | > 50 µM | Non-toxic | 15.5 h | Non-toxic | 1 h | 18968 ng·h/g | Non-toxic | Non-toxic | 0.007 ×10⁻⁶ cm/s | 6 h | 4.66 ng/g | Non-toxic | 1985 ng/g | AUC(0-inf) [1]: 34 ng·h/mL; half-life at 50 ug/mL [6]: > 20 h; half-life at 100 µM [11]: 16.7 h; Drug uptake [17]: 26 ng/g; AUC(0-t) at 96 h [20]: 27 ng·h/mL; AUC [26]: 14206 ng·h/g; Activity [27]: Non-toxic; Cmax [28]: 317 ng/mL; Activity [29]: Non-toxic; Cmax [30]: 19 ng/mL; Drug uptake [31]: 5.24 ng/g; Tmax [32]: 0.25 h; AUC(0-t) at 96 h [33]: 418 ng·h/mL; Drug uptake [34]: 4960 ng/g |
| CC(C)OC(=O)[C@H](C)NP(=O)(OC[C@H]1O[C@@H](n2ccc(=O)[nH]c2=O)[C@](C)(F)[C@@H]1O)Oc1ccccc1 (some centres not stated) | > 50 µM | Non-toxic | 0.52 µM | 0.57 h | 6900 ng·h/mL | Non-toxic | 25.9% | > 50 µM | Non-toxic | 22 h | Non-toxic | 0.5 h | 18080 ng·h/g | Non-toxic | Non-toxic | 0.046 ×10⁻⁶ cm/s | 4 h | 177 ng/g | Non-toxic | 1934 ng/g | AUC(0-inf) [1]: 170 ng·h/mL; Drug uptake [17]: 57 ng/g; AUC(0-t) at 96 h [20]: 86 ng·h/mL; AUC [26]: 16796 ng·h/g; Activity [27]: Non-toxic; Cmax [28]: 6180 ng/mL; Activity [29]: Non-toxic; Cmax [30]: 33 ng/mL; Drug uptake [31]: 612 ng/g; Tmax [32]: 1 h; AUC(0-t) at 96 h [33]: 6890 ng·h/mL; Drug uptake [34]: 10560 ng/g |
| C[C@H](NP(=O)(OC[C@H]1O[C@@H](n2ccc(=O)[nH]c2=O)[C@](C)(F)[C@@H]1O)Oc1ccc(F)cc1)C(=O)OC1CCCCC1 (some centres not stated) | 30 µM | Non-toxic | 0.04 µM | 0.18 h | 62 ng·h/mL | Non-toxic | 52.1% | 37 µM | Non-toxic | 20 h | Non-toxic | 0.25 h | 9888 ng·h/g | Non-toxic | Non-toxic | 0.488 ×10⁻⁶ cm/s | 4 h | 13 ng/g | Non-toxic | 716 ng/g | half-life at 50 ug/mL [6]: > 20 h; half-life at 100 µM [11]: > 24 h; AUC [26]: 8937 ng·h/g; Activity [27]: Non-toxic; Cmax [28]: 36 ng/mL; Activity [29]: Non-toxic; Cmax [30]: 1.8 ng/mL; Drug uptake [31]: 8.72 ng/g; Tmax [32]: 6 h; AUC(0-t) at 96 h [33]: 54 ng·h/mL; Drug uptake [34]: 476 ng/g |
